The record followed here is ChEMBL document CHEMBL2163189, “Discovery and characterization of an inhibitor of glucosylceramide synthase” (J Med Chem, 2012).

Structures are written as SMILES.

The nature of data set [1]: Half life in CD rat at 5 mg/kg. It counts as ADME, organism-based. Further details: dose 5 mg/kg. The note with it: in vivo. The procedure, abridged:
(§1)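 Female CD rats, n = 3, given 5 mpk. The HCl salt in saline served as both the oral and the iv formulation. Values are mean ± SD.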

A short description of data set [2]: Oral bioavailability in CD rat at 5 mg/Kg. The format is ADME, organism-based. The note with it: in vivo. In outline: as §1
Data set [3] in a line: Clearance in CD rat at 5 mg/kg. The format is ADME, organism-based. Further details: dose 5 mg/kg. To be noted: in vivo. In outline:
as §1

Data set [4] is described as follows: Volume of distribution at steady state in CD rat at 5 mg/Kg. The format is ADME, organism-based. To be noted: in vivo, read-out: Vdss. In outline: as §1
The nature of data set [5]: AUC ( 0 to t) in CD rat at 5 mg/kg. The format is ADME, organism-based. Further details: dose 5 mg/kg. To be noted: plasma. The procedure, abridged: as §1
Data set [6] in a line: Cmax in CD rat at 5 mg/kg. It counts as ADME, organism-based. More on the design: dose 5 mg/kg. The note with it: in vivo. The procedure, abridged:
as §1

Data set [7] in a line: Tmax in CD rat at 5 mg/kg. The note with it: in vivo. More on the design: dose 5 mg/kg. The format is ADME, organism-based. The procedure, abridged:
as §1

A short description of data set [8]: Drug uptake in C57BL6 mouse liver at 10 mg/kg, po after 24 hrs. The format is ADME, organism-based. Further details: dose 10 mg/kg, route oral. The note with it: read-out: Drug uptake. In outline: (§2)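 Male C57BL6 mice, n = 3, given a single oral dose of 10 mpk. Compound levels in tissue or plasma were measured 24 h after the dose. Values are mean ± SD.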
Data set [9] in a line: Plasma concentration in C57BL6 mouse at 10 mg/kg, po after 24 hrs. It counts as ADME, organism-based. More on the design: dose 10 mg/kg, route oral. In outline:
as §2

A short description of data set [10]: Drug uptake in C57BL6 mouse muscle at 10 mg/kg, po after 24 hrs. It counts as ADME, organism-based, Muscle tissue. Further details: dose 10 mg/kg, route oral. To be noted: read-out: Drug uptake. The procedure, abridged:
as §2

Data set [11] in a line: Drug uptake in C57BL6 mouse Fat at 10 mg/kg, po after 24 hrs. The format is ADME, organism-based. Further details: dose 10 mg/kg, route oral. The note with it: fat (adipose tissue), read-out: Drug uptake. The procedure, abridged:
as §2

A short description of data set [12]: Metabolic stability in mouse liver microsome assessed as compound conversion at 15 uM after 30 mins. To be noted: liver microsomes, read-out: Drug metabolism. The format is ADME. For orientation: Liver microsomes are a subcellular fraction often used to study metabolism.
Data set [13] in a line: Plasma concentration in mouse at 100 mg/kg, po after 4 hrs. The format is ADME, organism-based. More on the design: dose 100 mg/kg, route oral. The procedure, abridged:
(§3)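 Female nude mice (n = 3) given 100 mpk orally. Plasma compound levels measured 1 and 4 h after dosing, reported as mean ± SD.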

A short description of data set [14]: Plasma concentration in mouse at 100 mg/kg, po after 1 hr. It counts as ADME, organism-based. Further details: dose 100 mg/kg, route oral. The procedure, abridged:
as §3

A word on the half-life: it is how long it takes for the measured level to halve. The bioavailability is dose-corrected exposure relative to a reference, in per cent. One may read the clearance as a measure of how efficiently the substance is removed, as volume per time. As usually defined, the AUC(0-t) is the area under the concentration-time curve up to a stated or last time point. Read a low AUC(0-t) as less exposure. What is called Cmax is the maximum level reached in the sampled fluid or tissue. The term Tmax denotes the time at which the peak concentration occurs. In data set [1], `Cl.NC1C[C@H]2CC[C@@H](C1)N2C(=O)[C@H](Cc1ccc(Br)cc1)NC(=O)C1(c2ccc(OC(F)(F)F)cc2)CC1` (stereo partly drawn) showed a half-life of 25.3 h. In data set [2], this compound returned a bioavailability of 88.1%. Also, the clearance in data set [3] was 9.58 mL/min/kg. The Vd in data set [4] stood at 19.3 L/kg. Also, in data set [5], the AUC(0-t) worked out at 5.8 µM·h. The Cmax in [6] was 300 nM. Besides, in [7], the Tmax amounted to 8 h. For the same compound, the concentration at 24 h in [8] turned out to be 5900 nM; in data set [9], 500 nM; in [10], 1800 nM; in data set [11], 800 nM. With `O=C([C@H](Cc1ccc(Br)cc1)NC(=O)C1(c2ccc(Cl)cc2Cl)CC1)N1CCC(O)CC1`, in [12], the metabolised at 0.5 h, 15 µM is 30%. Still for that read-out and setting: in the case of `NC1CCN(C(=O)[C@H](Cc2ccc(Br)cc2)NC(=O)C2(c3ccc(Cl)cc3Cl)CC2)CC1` it was 50%; in that of `NC1CCCC(NC(=O)[C@H](Cc2ccc(Cl)cc2Cl)NC(=O)C2(c3ccc(Cl)cc3Cl)CC2)C1` (stereo partly drawn), 10%; in that of `NC1C[C@H]2CC[C@@H](C1)N2C(=O)[C@H](Cc1ccc(Cl)cc1Cl)NC(=O)C1(c2ccc(Cl)cc2Cl)CC1` (stereo partly drawn), 20%.

Regarding `NC1C[C@H]2CC[C@@H](C1)N2C(=O)[C@H](Cc1ccc(Br)cc1)NC(=O)C1(c2ccc(Cl)cc2Cl)CC1` (stereo partly drawn), the metabolised at 0.5 h, 15 µM in data set [12] was 20%.

Regarding `NC1C[C@H]2CC[C@@H](C1)N2C(=O)[C@H](Cc1ccc(Cl)cc1Cl)NC(=O)C1(c2ccc(OC(F)(F)F)cc2)CC1` (stereo partly drawn), in [12], the metabolised at 0.5 h, 15 µM stood at 8%. As for `NC1C[C@H]2CC[C@@H](C1)N2C(=O)[C@H](Cc1ccc(Br)cc1)NC(=O)C1(c2ccc(OC(F)(F)F)cc2)CC1` (stereo partly drawn), the metabolised at 0.5 h, 15 µM in [12] was 7%. For the compound `CN1CCN(C(=O)[C@H](Cc2c[nH]c3ccccc23)NC(=O)C2(c3ccc(Cl)cc3Cl)CC2)CC1`, the concentration at 4 h in data set [13] stood at 700 nM. This compound also returned a concentration at 1 h in [14] of 900 nM. Further, the metabolised at 0.5 h, 15 µM in data set [12] was 90%. Turning to `CN1CCN(C(=O)[C@H](COCc2ccccc2)NC(=O)C2(c3ccc(Cl)cc3Cl)CC2)CC1`, in data set [12], the metabolised at 0.5 h, 15 µM is 50%. `CN1CCN(C(=O)[C@H](Cc2ccccc2)NC(=O)C2(c3ccc(Cl)cc3Cl)CC2)CC1`: the metabolised at 0.5 h, 15 µM in [12] stood at 80%. As to `CN1CCN(C(=O)[C@H](Cc2ccc(Cl)cc2Cl)NC(=O)C2(c3ccc(Cl)cc3Cl)CC2)CC1`, in data set [13], the concentration at 4 h stood at 5800 nM. The concentration at 1 h in [14] is 4200 nM. Further, the metabolised at 0.5 h, 15 µM in [12] turned out to be 80%. Consider `CN1CCN(C(=O)[C@H](Cc2ccc(Cl)cc2)NC(=O)C2(c3ccc(Cl)cc3Cl)CC2)CC1`, for which the metabolised at 0.5 h, 15 µM in data set [12] was determined as 73%. On the same count and under the same terms, in the case of `CN1CCN(C(=O)[C@H](Cc2ccc(Br)cc2)NC(=O)C2(c3ccc(Cl)cc3Cl)CC2)CC1` it was 90%. For the compound `O=C([C@H](Cc1ccc(Cl)cc1Cl)NC(=O)C1(c2ccc(Cl)cc2Cl)CC1)N1CCNCC1`, the metabolised at 0.5 h, 15 µM in data set [12] was found to be 10%.

For the compound `C[C@@H]1CN(C(=O)[C@H](Cc2ccc(Cl)cc2Cl)NC(=O)C2(c3ccc(Cl)cc3Cl)CC2)CCN1`, the metabolised at 0.5 h, 15 µM in [12] worked out at 30%. As for `C[C@H]1CN(C(=O)[C@H](Cc2ccc(Cl)cc2Cl)NC(=O)C2(c3ccc(Cl)cc3Cl)CC2)CCN1`, the metabolised at 0.5 h, 15 µM in data set [12] came to 40%. On to `CN(C)CCN(C)C(=O)[C@H](Cc1ccc(Cl)cc1Cl)NC(=O)C1(c2ccc(Cl)cc2Cl)CC1`, for which the metabolised at 0.5 h, 15 µM in data set [12] stood at 70%. Turning to `CN(C)CCN(C)C(=O)[C@H](Cc1ccc(Br)cc1)NC(=O)C1(c2ccc(Cl)cc2Cl)CC1`, the metabolised at 0.5 h, 15 µM in [12] came to 90%.
